The values that follow come from ChEMBL document CHEMBL1135850, “P1 Phenethyl peptide boronic acid inhibitors of HCV NS3 protease” (Bioorg Med Chem Lett, 2002).

Peptide text beside a SMILES is read from it. * marks the point of attachment. X5 = Cc1ccc(CC[C@H](N*)B2O[C@@H]3C[C@@H]4C[C@@H](C4(C)C)[C@]3(C)O2)c(C)c1; X7 = Cc1ccc(C)c(CC[C@H](N*)B2O[C@@H]3C[C@@H]4C[C@@H](C4(C)C)[C@]3(C)O2)c1; X2 = Cc1ccccc1CC[C@H](N*)B1O[C@@H]2C[C@@H]3C[C@@H](C3(C)C)[C@]2(C)O1

For the first experiment, the target named is T1, Neutrophil elastase (Homo sapiens, UniProt P08246).
T1 sequence (P08246 whole entry): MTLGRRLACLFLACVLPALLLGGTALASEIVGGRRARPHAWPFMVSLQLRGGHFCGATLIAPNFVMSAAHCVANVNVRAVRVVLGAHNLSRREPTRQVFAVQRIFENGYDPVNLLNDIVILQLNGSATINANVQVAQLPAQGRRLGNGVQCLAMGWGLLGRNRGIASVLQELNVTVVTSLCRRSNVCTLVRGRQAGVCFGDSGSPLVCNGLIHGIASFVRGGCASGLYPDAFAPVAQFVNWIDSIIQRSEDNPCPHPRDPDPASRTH
The experiment in a line: Inhibitory concentration against Human leukocyte Elastase. The method in brief: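 Human neutrophil elastase (stock 1 mg/mL in PBS with 10% glycerol) with MeO-Suc-Ala-Ala-Pro-Val-p-nitroanilide substrate in PBS at room temperature, DMSO ≤2%. Inhibitors were tested as pinanediol esters. Substrate hydrolysis was followed at 405 nm to derive kinetic parameters.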
By IC50 is commonly meant the concentration that inhibits the measured activity by half. In turn, `CC(C)[C@H](NC(=O)[C@H](CCC(=O)O)NC(=O)[C@@H](N)CC(=O)O)C(=O)N[C@H](C(=O)N1CCC[C@@H]1C(=O)N[C@@H](CCc1ccccc1)B1O[C@@H]2C[C@@H]3C[C@@H](C3(C)C)[C@]2(C)O1)C(C)C` came in with an IC50 of 3500 nM.

On to `CC(C)[C@H](NC(=O)[C@H](CCC(=O)O)NC(=O)[C@@H](N)CC(=O)O)C(=O)N[C@H](C(=O)N1CCC[C@@H]1C(=O)N[C@@H](CCc1ccc(C2CCCCC2)cc1)B1O[C@@H]2C[C@@H]3C[C@@H](C3(C)C)[C@]2(C)O1)C(C)C`, for which inhibition was half-maximal at 400 nM (IC50).

`CC(C)[C@H](NC(=O)[C@H](CCC(=O)O)NC(=O)[C@@H](N)CC(=O)O)C(=O)N[C@H](C(=O)N1CCC[C@@H]1C(=O)N[C@@H](CCc1ccc(F)cc1)B1O[C@@H]2C[C@@H]3C[C@@H](C3(C)C)[C@]2(C)O1)C(C)C` gave an IC50 of 800 nM.

With `CC(C)[C@H](NC(=O)[C@H](CCC(=O)O)NC(=O)[C@@H](N)CC(=O)O)C(=O)N[C@H](C(=O)N1CCC[C@@H]1C(=O)N[C@@H](CCc1ccc(Oc2ccccc2)cc1)B1O[C@@H]2C[C@@H]3C[C@@H](C3(C)C)[C@]2(C)O1)C(C)C`, the IC50 stood at 220 nM.

As for `CC(C)[C@H](NC(=O)[C@H](CCC(=O)O)NC(=O)[C@@H](N)CC(=O)O)C(=O)N[C@H](C(=O)N1CCC[C@@H]1C(=O)N[C@@H](CCc1ccc(C(F)(F)F)cc1)B1O[C@@H]2C[C@@H]3C[C@@H](C3(C)C)[C@]2(C)O1)C(C)C`, the IC50 is 1800 nM.

In turn, `CC(C)C[C@H](NC(=O)[C@H]1CCCN1C(=O)[C@@H](NC(=O)[C@@H](NC(=O)[C@H](CCC(=O)O)NC(=O)[C@@H](N)CC(=O)O)C(C)C)C(C)C)B1O[C@@H]2C[C@@H]3C[C@@H](C3(C)C)[C@]2(C)O1` registered an IC50 of 60 nM.

In turn, `CC(C)c1ccc(CC[C@H](NC(=O)[C@H]2CCCN2C(=O)[C@@H](NC(=O)[C@@H](NC(=O)[C@H](CCC(=O)O)NC(=O)[C@@H](N)CC(=O)O)C(C)C)C(C)C)B2O[C@@H]3C[C@@H]4C[C@@H](C4(C)C)[C@]3(C)O2)cc1` gave an IC50 of 450 nM.

With `CC(C)CCC[C@H](NC(=O)[C@H]1CCCN1C(=O)[C@@H](NC(=O)[C@@H](NC(=O)[C@H](CCC(=O)O)NC(=O)[C@@H](N)CC(=O)O)C(C)C)C(C)C)B1O[C@@H]2C[C@@H]3C[C@@H](C3(C)C)[C@]2(C)O1`, the IC50 is 7300 nM.

`CC(C)[C@H](NC(=O)[C@H](CCC(=O)O)NC(=O)[C@@H](N)CC(=O)O)C(=O)N[C@H](C(=O)N1CCC[C@@H]1C(=O)N[C@@H](CCc1ccc(O)cc1)B1O[C@@H]2C[C@@H]3C[C@@H](C3(C)C)[C@]2(C)O1)C(C)C` yielded an IC50 of 900 nM.

Turning to `CC[C@H](NC(=O)[C@H]1CCCN1C(=O)[C@@H](NC(=O)[C@@H](NC(=O)[C@H](CCC(=O)O)NC(=O)[C@@H](N)CC(=O)O)C(C)C)C(C)C)B1O[C@@H]2C[C@@H]3C[C@@H](C3(C)C)[C@]2(C)O1`, the IC50 was 20 nM.

The molecule `COc1ccc(CC[C@H](NC(=O)[C@H]2CCCN2C(=O)[C@@H](NC(=O)[C@@H](NC(=O)[C@H](CCC(=O)O)NC(=O)[C@@H](N)CC(=O)O)C(C)C)C(C)C)B2O[C@@H]3C[C@@H]4C[C@@H](C4(C)C)[C@]3(C)O2)cc1` came in with an IC50 of 560 nM.

Regarding `CC(C)[C@H](NC(=O)[C@H](CCC(=O)O)NC(=O)[C@@H](N)CC(=O)O)C(=O)N[C@H](C(=O)N1CCC[C@@H]1C(=O)N[C@@H](CCc1ccc(Cl)cc1)B1O[C@@H]2C[C@@H]3C[C@@H](C3(C)C)[C@]2(C)O1)C(C)C`, half-maximal inhibition (IC50) required 1400 nM.

As to `CC(C)[C@H](NC(=O)[C@H](CCC(=O)O)NC(=O)[C@@H](N)CC(=O)O)C(=O)N[C@H](C(=O)N1CCC[C@@H]1C(=O)N[C@@H](CCCCc1ccccc1)B1O[C@@H]2C[C@@H]3C[C@@H](C3(C)C)[C@]2(C)O1)C(C)C`, the IC50 was determined as 400 nM.

Take `Cc1ccc(CC[C@H](NC(=O)[C@H]2CCCN2C(=O)[C@@H](NC(=O)[C@@H](NC(=O)[C@H](CCC(=O)O)NC(=O)[C@@H](N)CC(=O)O)C(C)C)C(C)C)B2O[C@@H]3C[C@@H]4C[C@@H](C4(C)C)[C@]3(C)O2)cc1`: the IC50 was 5000 nM.

For a further experiment, the target named is NS3 (Hepatitis C virus, UniProt A3EZJ3). Description: Inhibitory concentration against Hepatitis C virus NS3 protease. Further details: species or system Hepacivirus hominis. Summed up:
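Continuous fluorescence assay with 4 nM NS3 protease plus NS4A cofactor peptide, in 50 mM Tris pH 7.0, 5 mM DTT, 50% glycerol, 2% CHAPS. Serially diluted inhibitors, given as boronic acid pinanediol esters, were preincubated with enzyme for 15 min. The reaction was started with the FRET ester substrate Ac-DED(EDANS)EEAbuψ[COO]ASK(DABCYL)-NH2 at ambient temperature and read at excitation 360 nm, emission 530 nm.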
`Cc1ccc(CC[C@H](NC(=O)[C@@H]2CCCN2C(=O)[C@@H](NC(=O)[C@@H](NC(=O)[C@H](CCC(=O)O)NC(=O)[C@@H](N)CC(=O)O)C(C)C)C(C)C)B2O[C@@H]3C[C@@H]4C[C@@H](C4(C)C)[C@]3(C)O2)c(C)c1` (H-DEVVP-X5) showed an IC50 of 530 nM.

`Cc1ccc(C)c(CC[C@H](NC(=O)[C@@H]2CCCN2C(=O)[C@@H](NC(=O)[C@@H](NC(=O)[C@H](CCC(=O)O)NC(=O)[C@@H](N)CC(=O)O)C(C)C)C(C)C)B2O[C@@H]3C[C@@H]4C[C@@H](C4(C)C)[C@]3(C)O2)c1` (H-DEVVP-X7): the IC50 turned out to be 1000 nM.

Molecule `Cc1ccccc1CC[C@H](NC(=O)[C@@H]1CCCN1C(=O)[C@@H](NC(=O)[C@@H](NC(=O)[C@H](CCC(=O)O)NC(=O)[C@@H](N)CC(=O)O)C(C)C)C(C)C)B1O[C@@H]2C[C@@H]3C[C@@H](C3(C)C)[C@]2(C)O1` (H-DEVVP-X2) returned an IC50 of 820 nM.
